≈ marks a conversion by molar mass, not a printed value.
How the values were obtained:
[1] = tested on: Mycobacterium tuberculosis; assay: Antimycobacterial activity against Mycobacterium bovis BCG assessed as clolony forming unit at 125 ug/ml after 7 days in presence of dextrin; assay type: functional, variant bovis BCG
How it was run: (§1)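 M. bovis BCG exposed to agent, with or without sucrose or 2.5% dextran, in log-phase and stationary-phase cultures. Bactericidal activity read as viable count (log CFU/ml) at day 7 and day 21. Values given as means ± SD.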

[2] = tested on: Mycobacterium tuberculosis; assay: Antimycobacterial activity against Mycobacterium bovis BCG assessed as clolony forming unit at 125 ug/ml after 21 days; assay type: functional, variant bovis BCG; how it was run: as §1
[3] = tested on: Mycobacterium tuberculosis; assay: Antimycobacterial activity against Mycobacterium bovis BCG assessed as clolony forming unit at 125 ug/ml after 7 days in presence of sucrose; assay type: functional, variant bovis BCG; how it was run: as §1
[4] = tested on: Mycobacterium tuberculosis; assay: Antimycobacterial activity against Mycobacterium bovis BCG assessed as clolony forming unit at 125 ug/ml after 21 days in presence of sucrose; assay type: functional, variant bovis BCG; how it was run: as §1
[5] = tested on: Mycobacterium tuberculosis; assay: Antimycobacterial activity against Mycobacterium bovis BCG carrying pMV261::ethR; assay type: functional; conditions: Mycobacterium tuberculosis variant bovis BCG
How it was run: (§2)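 MIC by agar method on 7H11 supplemented with OADC. M. bovis BCG carried empty pMV261, or pMV261 overexpressing EthA or EthR from the constitutive hsp60 promoter. Results reported as MIC ranges in µg/ml.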

[6] = tested on: Mycobacterium tuberculosis; assay: Antimycobacterial activity against Mycobacterium bovis BCG assessed as clolony forming unit at 125 ug/ml after 7 days; assay type: functional, variant bovis BCG; how it was run: as §1
[7] = tested on: Mycobacterium tuberculosis; assay: Antimycobacterial activity against Mycobacterium bovis BCG carrying pMV261::ethA; assay type: functional; conditions: Mycobacterium tuberculosis variant bovis BCG; how it was run: as §2
[8] = tested on: Mycobacterium tuberculosis; assay: Antimycobacterial activity against Mycobacterium bovis BCG carrying pMV261; assay type: functional; conditions: Mycobacterium tuberculosis variant bovis BCG; how it was run: as §2
[9] = tested on: Mycobacterium tuberculosis; assay: Antimycobacterial activity against Mycobacterium bovis BCG assessed as clolony forming unit at 125 ug/ml after 21 days in presence of destrin; assay type: functional, variant bovis BCG; how it was run: as §1
[10] = tested on: Mycobacterium tuberculosis; assay: Antimycobacterial activity against Mycobacterium bovis BCG assessed as clolony forming unit at 313 ug/ml after 21 days in presence of sucrose; assay type: functional, variant bovis BCG; how it was run: as §1
[11] = tested on: Mycobacterium tuberculosis; assay: Antimycobacterial activity against Mycobacterium bovis BCG assessed as clolony forming unit at 313 ug/ml after 7 days; assay type: functional, variant bovis BCG; how it was run: as §1
[12] = tested on: Mycobacterium tuberculosis; assay: Antimycobacterial activity against Mycobacterium bovis BCG assessed as clolony forming unit at 313 ug/ml after 21 days in presence of destrin; assay type: functional, variant bovis BCG; how it was run: as §1
[13] = tested on: Mycobacterium tuberculosis; assay: Antimycobacterial activity against Mycobacterium bovis BCG assessed as clolony forming unit at 313 ug/ml after 7 days in presence of sucrose; assay type: functional, variant bovis BCG; how it was run: as §1
[14] = tested on: Mycobacterium tuberculosis; assay: Antimycobacterial activity against Mycobacterium bovis BCG assessed as clolony forming unit at 313 ug/ml after 7 days in presence of dextrin; assay type: functional, variant bovis BCG; how it was run: as §1
[15] = tested on: Mycobacterium tuberculosis; assay: Antimycobacterial activity against Mycobacterium bovis BCG assessed as clolony forming unit at 313 ug/ml after 21 days; assay type: functional, variant bovis BCG; how it was run: as §1
[16] = tested on: Mycobacterium tuberculosis; assay: Antimycobacterial activity against Mycobacterium bovis BCG assessed as clolony forming unit at 4 ug/ml after 21 days; assay type: functional, variant bovis BCG; how it was run: as §1
[17] = tested on: Mycobacterium tuberculosis; assay: Antimycobacterial activity against Mycobacterium bovis BCG assessed as clolony forming unit at 4 ug/ml after 7 days; assay type: functional, variant bovis BCG; how it was run: as §1
[18] = tested on: Mycobacterium tuberculosis; assay: Antimycobacterial activity against Mycobacterium bovis BCG assessed as clolony forming unit at 4 ug/ml after 21 days in presence of destrin; assay type: functional, variant bovis BCG; how it was run: as §1
[19] = tested on: Mycobacterium tuberculosis; assay: Antimycobacterial activity against Mycobacterium bovis BCG assessed as clolony forming unit at 4 ug/ml after 7 days in presence of sucrose; assay type: functional, variant bovis BCG; how it was run: as §1
[20] = tested on: Mycobacterium tuberculosis; assay: Antimycobacterial activity against Mycobacterium bovis BCG assessed as clolony forming unit at 4 ug/ml after 7 days in presence of dextrin; assay type: functional, variant bovis BCG; how it was run: as §1
[21] = tested on: Mycobacterium tuberculosis; assay: Antimycobacterial activity against Mycobacterium bovis BCG assessed as clolony forming unit at 4 ug/ml after 21 days in presence of sucrose; assay type: functional, variant bovis BCG; how it was run: as §1

CC(=O)N[C@@H]1[C@@H](O)[C@H](O)[C@@H](CO)O[C@H]1SC(=S)N1CCCC1
log10CFU/ml [1]: 6.07
log10CFU/ml [2]: 4.43
log10CFU/ml [3]: 6.25
log10CFU/ml [4]: 5.76
MIC [5]: 1 µg/mL (≈ 2.85 µM)
log10CFU/ml [6]: 4.55
MIC [7]: 1 µg/mL (≈ 2.85 µM)
MIC [8]: 1 µg/mL (≈ 2.85 µM)
log10CFU/ml [9]: 5.79

CC(=O)N[C@@H]1[C@@H](O)[C@H](O)[C@@H](CO)O[C@H]1SC(=S)N(C)C
log10CFU/ml [10]: 5.78
log10CFU/ml [11]: 5.91
log10CFU/ml [12]: 5.91
MIC [5]: 10 µg/mL (≈ 30.8 µM)
log10CFU/ml [13]: 6.41
MIC [7]: 10 µg/mL (≈ 30.8 µM)
MIC [8]: 10 µg/mL (≈ 30.8 µM)
log10CFU/ml [14]: 6.44
log10CFU/ml [15]: 5.2

CCc1cc(C(N)=S)ccn1 [ETHIONAMIDE]
MIC [5]: 10 µg/mL (≈ 60.2 µM)
MIC [7]: 0.5 µg/mL (≈ 3.01 µM)
MIC [8]: 1 µg/mL (≈ 6.02 µM)

N.S=C(S)N1CCCC1 [PYRROLIDINE DITHIOCARBAMIC ACID, AMMONIUM SALT]
log10CFU/ml [16]: 4.41
MIC [5]: 0.25 µg/mL
log10CFU/ml [17]: 4.65
log10CFU/ml [18]: 5.56
log10CFU/ml [19]: 6.05
MIC [7]: 0.5 µg/mL
MIC [8]: 0.5 µg/mL
log10CFU/ml [20]: 6.93
log10CFU/ml [21]: 5.56
